Laboratory results published in ChEMBL document CHEMBL4725358 (J Med Chem, 2020).
The source made the active and inactive calls. The rule behind the calls is not given here.

What was measured:
[1] = target: T1, G protein-coupled receptor 34a (Danio rerio, UniProt Q6XCC7); assay: Agonist activity at zebrafish GPR34 type a expressed in HEK293 cells co-transfected with AP-TGFalpha/Galphaq/i1 assessed as induction of ectodomain shedding of membrane bound AP-TGFalpha after 1 hr by p-NPP substrate based microplate reader analysis; format: cell-based
T1 sequence (Q6XCC7 whole entry): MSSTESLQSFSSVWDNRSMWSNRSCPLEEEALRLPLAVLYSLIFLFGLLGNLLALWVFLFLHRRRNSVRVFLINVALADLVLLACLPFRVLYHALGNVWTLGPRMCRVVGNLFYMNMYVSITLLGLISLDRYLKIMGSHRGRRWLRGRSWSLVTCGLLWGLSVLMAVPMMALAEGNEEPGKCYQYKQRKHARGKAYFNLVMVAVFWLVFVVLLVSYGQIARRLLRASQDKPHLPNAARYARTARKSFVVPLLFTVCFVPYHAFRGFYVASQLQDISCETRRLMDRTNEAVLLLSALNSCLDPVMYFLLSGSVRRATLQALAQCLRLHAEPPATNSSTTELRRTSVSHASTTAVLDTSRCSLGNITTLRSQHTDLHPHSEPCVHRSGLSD

[2] = target: T2, G protein-coupled receptor 34a (Danio rerio) (UniProt Q6XCC7); assay: Agonist activity at zebrafish GPR34 type a expressed in HEK293 cells co-transfected with AP-TGFalpha/Galphaq/i1 assessed as induction of ectodomain shedding of membrane bound AP-TGFalpha after 1 hr by p-NPP substrate based microplate reader analysis relative to control; format: cell-based
T2 sequence (whole entry): T1 sequence (Q6XCC7 whole entry)

[3] = target: Putative P2Y purinoceptor 10 (Mus musculus, UniProt Q8BFU7); assay: Agonist activity at mouse P2Y10 expressed in HEK293 cells co-transfected with AP-TGFalpha/Galphaq/i1 assessed as induction of ectodomain shedding of membrane bound AP-TGFalpha after 1 hr by p-NPP substrate based microplate reader analysis; format: cell-based
Procedure, shortened: (§1)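 Run the same way as the GPR34 shedding assay, but with a mouse P2Y10 expression vector in HEK293 cells alongside AP-TGFα and chimeric Gα. Receptor-specific AP-TGFα release was found by subtracting the empty-vector background. EC50 and Emax came from concentration-response curves. Mean and SEM of 3−8 independent experiments.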

[4] = target: Probable G-protein coupled receptor 34 (Mus musculus) (UniProt Q9R1K6); assay: Agonist activity at mouse GPR34 expressed in HEK293 cells co-transfected with Galphaq/i1 assessed as increase in calcium influx by calcium 5 dye based FLIPR assay; format: functional, cell-based
Procedure, shortened: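 Mouse GPR34-expressing HEK293 cells were monitored for calcium influx after compound was added at 100 nM or 10 nM. Each run was done in triplicate and reported as mean and S.D.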

[5] = target: Probable G-protein coupled receptor 34 (Mus musculus, UniProt Q9R1K6); assay: (§2) Agonist activity at mouse GPR34 expressed in HEK293 cells co-transfected with AP-TGFalpha/Galphaq/i1 assessed as induction of ectodomain shedding of membrane bound AP-TGFalpha after 1 hr by p-NPP substrate based microplate reader analysis; format: cell-based
Procedure, shortened: (§3)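 HEK293 cells transiently transfected with AP-TGFα, chimeric Gα and mouse GPR34 vectors, then treated with compound. Empty-vector cells (AP-TGFα plus chimeric Gα) served as background. Receptor-specific AP-TGFα release was taken after subtracting that background, and concentration-response curves gave EC50 and Emax. Mean and SEM of 3−8 independent experiments.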

[6] = target: Putative P2Y purinoceptor 10 (Mus musculus) (UniProt Q8BFU7); assay: Agonist activity at mouse P2Y10 expressed in HEK293 cells co-transfected with AP-TGFalpha/Galphaq/i1 assessed as induction of ectodomain shedding of membrane bound AP-TGFalpha after 1 hr by p-NPP substrate based microplate reader analysis relative to control; format: cell-based; procedure, shortened: as §1
[7] = target: Probable G-protein coupled receptor 34 (Mus musculus) (UniProt Q9R1K6); assay: Agonist activity at mouse GPR34 expressed in HEK293 cells co-transfected with AP-TGFalpha/Galphaq/i1 assessed as induction of ectodomain shedding of membrane bound AP-TGFalpha after 1 hr by p-NPP substrate based microplate reader analysis relative to positive control; format: cell-based; procedure, shortened: as §3
[8] = target: T3, G protein-coupled receptor 34b (Danio rerio) (UniProt B0S6P9); assay: Agonist activity at zebrafish GPR34 type b expressed in HEK293 cells co-transfected with AP-TGFalpha/Galphaq/i1 assessed as induction of ectodomain shedding of membrane bound AP-TGFalpha after 1 hr by p-NPP substrate based microplate reader analysis relative to control; format: cell-based
T3 sequence (whole entry): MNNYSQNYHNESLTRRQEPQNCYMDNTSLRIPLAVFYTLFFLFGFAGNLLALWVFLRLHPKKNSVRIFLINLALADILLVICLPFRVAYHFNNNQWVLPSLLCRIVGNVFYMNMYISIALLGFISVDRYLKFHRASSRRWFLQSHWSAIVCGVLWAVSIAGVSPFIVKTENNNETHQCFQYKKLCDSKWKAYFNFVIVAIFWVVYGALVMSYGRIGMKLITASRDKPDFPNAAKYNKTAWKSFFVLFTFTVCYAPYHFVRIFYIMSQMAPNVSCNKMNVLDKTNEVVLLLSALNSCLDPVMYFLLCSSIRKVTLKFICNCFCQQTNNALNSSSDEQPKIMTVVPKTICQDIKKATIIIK

[9] = target: T4, G protein-coupled receptor 34b (Danio rerio, UniProt B0S6P9); assay: Agonist activity at zebrafish GPR34 type b expressed in HEK293 cells co-transfected with AP-TGFalpha/Galphaq/i1 assessed as induction of ectodomain shedding of membrane bound AP-TGFalpha after 1 hr by p-NPP substrate based microplate reader analysis; format: cell-based
T4 sequence (B0S6P9 whole entry): T3 sequence (whole entry)

[10] = target: Probable G-protein coupled receptor 34 (Mus musculus) (UniProt Q9R1K6); assay: Agonist activity at mouse GPR34 expressed in HEK293 cells co-transfected with AP-TGFalpha/Galphaq/i1 assessed as induction of ectodomain shedding of membrane bound AP-TGFalpha after 1 hr by p-NPP substrate based microplate reader analysis relative to control; format: cell-based; procedure, shortened: as §3
[11] = target: Putative P2Y purinoceptor 10 (Mus musculus) (UniProt Q8BFU7); assay: Agonist activity at mouse P2Y10 expressed in HEK293 cells co-transfected with AP-TGFalpha/Galphaq/i1 assessed as induction of ectodomain shedding of membrane bound AP-TGFalpha after 1 hr by p-NPP substrate based microplate reader analysis relative to positive control; format: cell-based; procedure, shortened: as §1
[12] = target: Probable G-protein coupled receptor 34 (Homo sapiens, UniProt Q9UPC5); assay: Agonist activity at human GPR34 expressed in HEK293 cells co-transfected with AP-TGFalpha/Galphaq/i1 assessed as induction of ectodomain shedding of membrane bound AP-TGFalpha after 1 hr by p-NPP substrate based microplate reader analysis; format: cell-based
[13] = target: Probable G-protein coupled receptor 34 (Mus musculus) (UniProt Q9R1K6); assay: as §2; format: cell-based; procedure, shortened: as §3

Chain of Putative P2Y purinoceptor 10 (Q8BFU7 whole entry, the tested form may be a part): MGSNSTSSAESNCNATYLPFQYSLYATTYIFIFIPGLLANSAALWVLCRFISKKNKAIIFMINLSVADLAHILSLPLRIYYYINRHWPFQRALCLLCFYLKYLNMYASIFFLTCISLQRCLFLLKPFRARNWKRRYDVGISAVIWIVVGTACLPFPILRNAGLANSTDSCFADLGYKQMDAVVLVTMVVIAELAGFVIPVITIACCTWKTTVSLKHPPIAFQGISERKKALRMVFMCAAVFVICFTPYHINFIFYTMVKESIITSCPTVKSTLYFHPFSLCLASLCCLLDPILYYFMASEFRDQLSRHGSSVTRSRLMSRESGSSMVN
Chain of Putative P2Y purinoceptor 10 (Mus musculus) (Q8BFU7 whole entry, the tested form may be a part): as above
Chain of Probable G-protein coupled receptor 34 (Mus musculus, UniProt Q9R1K6) (Q9R1K6 whole entry, the tested form may be a part): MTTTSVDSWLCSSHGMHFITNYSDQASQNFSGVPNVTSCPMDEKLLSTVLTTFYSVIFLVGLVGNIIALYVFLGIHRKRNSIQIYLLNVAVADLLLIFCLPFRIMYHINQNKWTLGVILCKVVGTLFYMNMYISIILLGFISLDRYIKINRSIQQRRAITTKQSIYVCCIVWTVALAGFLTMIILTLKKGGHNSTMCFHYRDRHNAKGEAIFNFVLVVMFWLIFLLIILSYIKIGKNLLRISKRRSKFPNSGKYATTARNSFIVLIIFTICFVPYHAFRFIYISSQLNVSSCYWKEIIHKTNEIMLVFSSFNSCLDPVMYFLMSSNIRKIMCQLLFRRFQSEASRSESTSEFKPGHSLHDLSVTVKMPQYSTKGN
Chain of Probable G-protein coupled receptor 34 (Mus musculus) (Q9R1K6 whole entry, the tested form may be a part): as above
Chain of Probable G-protein coupled receptor 34 (Homo sapiens, UniProt Q9UPC5) (Q9UPC5 whole entry, the tested form may be a part): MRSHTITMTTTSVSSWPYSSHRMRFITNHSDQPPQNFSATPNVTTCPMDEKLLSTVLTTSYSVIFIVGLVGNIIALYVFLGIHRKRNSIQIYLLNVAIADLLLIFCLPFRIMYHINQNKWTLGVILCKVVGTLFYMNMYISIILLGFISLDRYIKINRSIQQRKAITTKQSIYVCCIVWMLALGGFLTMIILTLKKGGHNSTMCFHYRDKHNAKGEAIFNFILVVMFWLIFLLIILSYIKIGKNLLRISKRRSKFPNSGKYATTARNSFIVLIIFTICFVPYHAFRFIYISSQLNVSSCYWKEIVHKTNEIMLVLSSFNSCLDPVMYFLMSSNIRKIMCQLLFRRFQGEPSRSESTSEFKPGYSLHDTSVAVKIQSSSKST

SMILES	EC50 [1] [nM]	Emax [2] [%]	EC50 [3] [nM]	Activity ([4]; filed as agonist)	EC50 ([5]; read-out: EC50) [nM]	Emax [6]	fold change (FC) ([7]; filed as agonist)	Emax [8] [%]	EC50 [9] [nM]	Emax [10]	fold change (FC) ([11]; filed as agonist)	EC50 [12] [nM]	Activity [4]	pEC50 [13]	EC50 ([5]; hek293)	fold change (FC) [7]	fold change (FC) [11]
CCCCCCCCCCCOc1ccccc1CCC(=O)O[C@@H]1CCOC[C@H]1OP(=O)(O)OC[C@H](N)C(=O)O	510	14	1	Active	0.83	10.6%	100	25	12	10.3%	1.7	0.75					
CCCCCCCCCCCOc1ccccc1CCC(=O)O[C@H]1CCOC[C@@H]1OP(=O)(O)OC[C@H](N)C(=O)O			12			11.1%				inactive	0.14		inactive	inactive	Not Active	inactive	
CCCCCCCCCCCOc1ccccc1CCC(=O)OC1COCCC1OP(=O)(O)OC[C@H](N)C(=O)O (single isomer, unassigned)			1300		340	8.6%	0.1			3.7%	0.00079						
COC[C@H](COC(=O)CCc1ccccc1OCc1cccc(Oc2ccccc2)c1)OP(=O)(O)OC[C@H](N)C(=O)O			> 3000		5.7	inactive	21			13.5%							inactive
CCCCCCCCCCCOc1ccccc1CCC(=O)O[C@H]1CCOC[C@H]1OP(=O)(O)OC[C@H](N)C(=O)O			420		> 3000	3.2%				inactive	0.0012					inactive	
CCCCCCCC/C=C\CCCCCCCC(=O)OC[C@H](C)OP(=O)(O)OC[C@H](N)C(=O)O			37		170	11.3%	0.56			11.2%	0.034						
CCCCCCCCCCCOc1ccccc1CCC(=O)O[C@@H]1CCOC[C@@H]1OP(=O)(O)OC[C@H](N)C(=O)O			1300		220	19.3%	0.61			8.9%	0.00089						
CCCCCCCC/C=C\CCCCCCCC(=O)OC[C@@H](C)OP(=O)(O)OC[C@H](N)C(=O)O			250		24	12.4%	4.8			12.8%	0.0054						
CCOC[C@H](COC(=O)CCc1ccccc1OCc1cccc(Oc2ccccc2)c1)OP(=O)(O)OC[C@H](N)C(=O)O	> 3000		> 3000		5				1200								
CCCCCCCC/C=C\CCCCCCCC(=O)OC[C@@H](COC)OP(=O)(O)OC[C@H](N)C(=O)O			> 3000		11	inactive	12			12.9%							inactive
CCCCCCCCCCCOc1ccccc1CCC(=O)O[C@@H]1COCCC1OP(=O)(O)OC[C@H](N)C(=O)O (single isomer, unassigned)			840		63	12%	1.3			6.4%	0.0018						
C[C@H](COP(=O)(O)OC[C@H](N)C(=O)O)OC(=O)CCc1ccccc1OCc1cccc(Oc2ccccc2)c1			170		6.3	13.8%	16			12%	0.0099						
CCCCCCCC/C=C\CCCCCCCC(=O)OC[C@@H](COCc1ccccc1)OP(=O)(O)OC[C@H](N)C(=O)O			1400		880	7.3%	0.13			9.6%	0.00075						
CCCCCCCC/C=C\CCCCCCCC(=O)OC[C@@H](O)COP(=O)(O)OC[C@H](N)C(=O)O	130	22.1	20			13.6%		25.1	3.5								
N[C@@H](COP(=O)(O)OCCOC(=O)CCc1ccccc1OCc1cccc(Oc2ccccc2)c1)C(=O)O			2300		220	20.8%	0.44			12.4%	0.0013						
